Measured values gathered from unrelated publications.
Compare with care: the assays were run in different laboratories.

SMILES | cell line | assay | setting | quantity | value
CCCCCCCC(=O)SCC/C=C/[C@@H]1CC(=O)NCc2nc(cs2)C2=N[C@@](C)(CS2)C(=O)N[C@@H](C(C)C)C(=O)O1 | SW-620 | cell growth or viability, resazurin | 48 h | IC50 | 0.0265 µM
Cn1cncc1[C@@](N)(c1ccc(Cl)cc1)c1ccc2c(c1)c(-c1cccc(Cl)c1)cc(=O)n2C | FaDu | cell growth or viability | 72 h | IC50 | 2.73 µM
CCN1C(=O)SCC1C1(OC)CC2CC(CCC(C)C=CC=CCCC(C)=CC(=O)O2)O1 (stereo not drawn) | MCF7 | cell growth or viability, MTT | 72 h | IC50 | 20.6 µM
COc1cc2c3c(n(CCCN4CCOCC4)c(=O)c2cc1OC)-c1cc2c(cc1C3=O)OCO2 | P388 | cell growth or viability | 72 h | IC50 | 0.154 mg/L
COc1cc2c3c(n(CCCNCCO)c(=O)c2cc1OC)-c1cc2c(cc1C3=O)OCO2 | MCF7 | cell growth or viability, SRB |  | GI50 | < 0.01 µM
c1ccc([C@@H]2C[C@H]2NC2CCNCC2)cc1 | TF-1a | cell growth or viability, resazurin | 96 h | EC50 | 0.00155 µM
N.N.[Cl][Pt][Cl] | MCF7 | cell growth or viability, SRB |  | EC50 | 3.6 µM
CC(C)[C@@H]1NC(=O)[C@H](CO)NC(=O)[C@H](CO)NC(=O)[C@H](CO)N(C)C(=O)[C@H](CC(=O)O)NC(=O)[C@H](CO)NC(=O)[C@H](Cc2ccccc2)NC(=O)CSC[C@@H](C(=O)NCC(N)=O)NC(=O)[C@H](CC(N)=O)NC(=O)[C@H](CCCNC(=N)N)NC(=O)[C@H](C)NC(=O)[C@H](Cc2ccc(-c3ccccc3)cc2)NC(=O)[C@H](CC(N)=O)NC(=O)[C@@H]2CCCN2C1=O | SJSA-1 | cell growth or viability |  | EC50 | > 30 µM
C[C@@H](O)[C@H](NC(=O)[C@H](CCCNC(=N)N)NC(=O)[C@H](CC(N)=O)NC(=O)[C@H](CC(N)=O)NC(=O)[C@@H](N)CCCNC(=N)N)C(=O)N[C@@H](CO)C(=O)NCC(=O)N[C@@H](Cc1ccccc1)C(=O)N[C@@H](CCCCN)C(=O)N[C@@H](Cc1c[nH]c2ccccc12)C(=O)O | THP-1 | cell growth or viability, ATP luminescence | 48 h | IC50 | 1.8 µM
O=c1ccc2ccc3occc3c2o1 | HEp-2 | cell growth or viability, WST-1 | 48 h | IC50 | 11.5 µM
Cc1c2ccncc2c(C)c2c1[nH]c1ccccc12 | THP-1 | TNF-α release, inhibitor | 17 h, LPS-stimulated | IC50 | 1.57 µM
COc1c2c(cc3c1OCO3)[C@]13C=C[C@H](OC)C[C@@H]1[N@](C2)C[C@H]3OC(=O)c1ccco1 | SAOS-2 | cell growth or viability, WST-1 |  | IC50 | > 10 µM
O=c1ccc2cc3ccoc3cc2o1 | HEp-2 | cell growth or viability, WST-1 | 48 h | IC50 | 20.5 µM
COc1c2c(cc3c1OCO3)[C@]13C=C[C@H](OC)C[C@@H]1[N@](C2)C[C@H]3OC(=O)c1ccoc1 | SAOS-2 | cell growth or viability, WST-1 |  | IC50 | > 10 µM
CC(C)[C@H](N)C(=O)N1CCC[C@H]1B(O)O | THP-1 | cell growth or viability, ATP luminescence | 48 h | IC50 | 0.206 µM
C=CC(=O)Nc1cc(Nc2nccc(-c3cn(C)c4ccccc34)n2)c(OC)cc1N(C)CCN(C)C | Calu-3 | cell growth or viability | 72 h | IC50 | 0.65 µM
C1COCCN1.COc1ccc(/C=C\c2cc(I)c(OC)c(I)c2)cc1OP(=O)(O)O | MCF7 | cell growth or viability, SRB | 48 h | GI50 | 0.066 mg/L
C/C1=C/C(=O)O[C@@H]2C[C@@H](CC[C@H](C)/C=C\C=C\CC1)O[C@@](O)([C@@H]1CSC(=O)N1)C2 | MCF7 | cell growth or viability, MTT | 72 h | IC50 | 0.48 µM
